Experiments:
Rattus norvegicus [1] = experiment: In vivo percent inhibition of mycobacterium foot-pad edema (MFE) after peroral administration was determined.; assay type: functional
In short: (§1)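 Compounds were given orally to rats at the stated doses in mg/kg. Groups held 7–14 animals each. Foot-pad edema was scored as percent inhibition against controls, or as the dose giving a set level of inhibition (ID25 or ID40).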

Rattus norvegicus [2] = experiment: In vivo ulcerogenicity was determined after peroral administration in rat; assay type: functional
In short: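 Rats were dosed orally. The ulcerogenic dose (UD50) was taken as the oral dose in mg/kg that produced ulcers in 50% of the rats tested.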

[3] = biological target: T1, Polyunsaturated fatty acid 5-lipoxygenase (Rattus norvegicus, UniProt P12527); experiment: Inhibition of 5-lipoxygenase in intact RBL-1 cell line; assay type: cell-based
T1 sequence (P12527 whole entry): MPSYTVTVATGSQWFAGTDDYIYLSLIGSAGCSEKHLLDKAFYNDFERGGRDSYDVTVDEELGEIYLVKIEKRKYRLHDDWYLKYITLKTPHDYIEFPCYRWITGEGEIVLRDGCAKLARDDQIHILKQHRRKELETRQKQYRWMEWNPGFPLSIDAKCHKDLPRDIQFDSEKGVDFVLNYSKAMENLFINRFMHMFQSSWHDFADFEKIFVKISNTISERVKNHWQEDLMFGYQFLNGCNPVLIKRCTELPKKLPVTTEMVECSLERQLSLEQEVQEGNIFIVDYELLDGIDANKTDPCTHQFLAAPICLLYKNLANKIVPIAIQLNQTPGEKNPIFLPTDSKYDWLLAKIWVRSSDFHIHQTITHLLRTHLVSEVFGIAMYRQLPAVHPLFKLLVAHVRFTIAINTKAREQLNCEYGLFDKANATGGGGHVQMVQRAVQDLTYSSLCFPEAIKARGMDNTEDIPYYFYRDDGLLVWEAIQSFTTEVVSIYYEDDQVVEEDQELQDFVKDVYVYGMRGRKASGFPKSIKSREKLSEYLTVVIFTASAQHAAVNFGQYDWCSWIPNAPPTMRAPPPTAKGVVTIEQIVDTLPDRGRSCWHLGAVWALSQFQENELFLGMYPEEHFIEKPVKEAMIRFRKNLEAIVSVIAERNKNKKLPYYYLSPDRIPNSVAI
In short: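 RBL-1 cells at 2 × 10⁶ cells/mL were held in PBS with 1.0 mM Ca²⁺. They were incubated with or without inhibitor for 7 min at 37 °C, with 5 μM ionophore A-23187. LTB₄ was measured by radioimmunoassay. IC50 came from regression of percent inhibition against inhibitor concentration; otherwise percent inhibition at the highest concentration tested was given.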

Rattus norvegicus [4] = experiment: In vivo percent inhibition of carrageenan foot-pad edema (CFE) after peroral administration was determined.; assay type: functional; in short: as §1
Rattus norvegicus [5] = experiment: In vivo ulcerogenicity was determined after peroral administration at a dose of 200 mg/kg in rat; No significant ulceration; assay type: functional, organism-based; parameters: dose 200 mg/kg
Rattus norvegicus [6] = organism: Rattus norvegicus; experiment: Relative binding affinity to 5-lipoxygenase and cyclooxygenase

| IC50 ([3]; read-out: IC50) | IC50 ratio (Rattus norvegicus [6]) | SMILES | ID40 (Rattus norvegicus [1]) | further results |
| --- | --- | --- | --- | --- |
| > 100 µM |  | COc1ccc2c(c1)c(CC(=O)O)c(C)n2C(=O)c1ccc(Cl)cc1 [INDOMETHACIN] | 0.21 mg/kg | UD50 (Rattus norvegicus [2]): 5.4 mg/kg |
|  |  | CONC(=O)c1ccccc1Nc1c(Cl)ccc(C)c1Cl | 24 mg/kg | ID25 (Rattus norvegicus [4]): 1.3 mg/kg; UD50 (Rattus norvegicus [5]): No significant inhibition |
|  | > 120 | CONC(=O)Cc1c(C)n(C(=O)c2ccc(Cl)cc2)c2ccc(OC)cc12 |  | UD50 (Rattus norvegicus [2]): 42 mg/kg |
| > 32 µM | > 5.5 | CONC(=O)C(C)c1ccc(CC(C)C)cc1 (centres undefined) |  |  |
| > 100 µM |  | CC1=C(CC(=O)O)c2cc(F)ccc2/C1=C\c1ccc([S+](C)[O-])cc1 (centres undefined) |  |  |
|  | 6.8 | COc1ccc2c(c1)c(CC(=O)NO)c(C)n2C(=O)c1ccc(Cl)cc1 [OXAMETACIN] |  | UD50 (Rattus norvegicus [2]): 103 mg/kg |
|  |  | COc1ccc2c(c1)c(CC(=O)N(O)C(C)C)c(C)n2C(=O)c1ccc(Cl)cc1 | 0.82 mg/kg | UD50 (Rattus norvegicus [5]): No significant inhibition |
| 1.2 µM | 0.06 | CC(C)Cc1ccc(C(C)C(=O)N(C)O)cc1 (centres undefined) |  |  |
| 26 µM |  | CONC(=O)CC1=C(C)/C(=C/c2ccc([S+](C)[O-])cc2)c2ccc(F)cc21 (centres undefined) |  |  |
|  |  | Cc1ccc(Cl)c(Nc2ccccc2C(=O)NO)c1Cl | 27 mg/kg | UD50 (Rattus norvegicus [5]): No significant inhibition |
|  |  | CC(C)Cc1ccc(C(C)C(=O)O)cc1 (centres undefined) [IBUPROFEN] |  | IC50 ([3]; rbl-1): No significant inhibition |
|  |  | Cc1ccc(Cl)c(Nc2ccccc2C(=O)N(C)O)c1Cl | 2.5 mg/kg | ID25 (Rattus norvegicus [4]): 0.2 mg/kg; UD50 (Rattus norvegicus [5]): No significant inhibition |
|  |  | Cc1ccc(Cl)c(Nc2ccccc2C(=O)[O-])c1Cl.O.[Na+] [MECLOFENAMATE SODIUM] | 0.39 mg/kg | UD50 (Rattus norvegicus [2]): 36 mg/kg; ID25 (Rattus norvegicus [4]): 8.2 mg/kg |
| 20 µM | 2 | CC(C)Cc1ccc(C(C)C(=O)NO)cc1 (centres undefined) [IBUPROXAM] |  |  |

From ChEMBL document CHEMBL1124859, “Nonsteroidal antiinflammatory drug hydroxamic acids. Dual inhibitors of both cyclooxygenase and 5-lipoxygenase” (J Med Chem, 1990)
